Tests used:
[1] = molecular target: T1, Human immunodeficiency virus type 1 integrase (Human immunodeficiency virus 1, UniProt Q7ZJM1); assay: Inhibition of HIV1 wild type integrase 3'-processing activity
How it was run: (§1)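 Wild-type integrase at 200 nM final was preincubated with inhibitor at 30 °C for 30 min. Buffer: 50 mM NaCl, 1 mM Hepes pH 7.5, 7.5 mM MnCl2, 0.1 mg/ml BSA, 10 mM 2-mercaptoethanol, 10% glycerol, 10% DMSO, 25 mM MOPS pH 7.2. Read-out was conversion of 21-mer DNA substrate to 19-mer (3'-processing) or to strand-transfer products. % inhibition was set against DNA-alone and DNA+IN controls. IC50 came from log concentration vs % inhibition.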

[2] = Cytotoxicity against human C8166 cells by MTT method; assay type: cell-based
How it was run: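 C8166 cell proliferation measured by MTT, expressed as the concentration reducing proliferation by 50%. Values are means of two separate experiments.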

[3] = molecular target: T1, Human immunodeficiency virus type 1 integrase; assay: Inhibition of HIV1 wild type integrase strand transfer activity; how it was run: as §1
[4] = tested on: Human immunodeficiency virus 1; assay: Antiviral activity against HIV1 3B assessed as inhibition of virus-induced cytopathogenicity in human C8166 cells after 4 days by MTT assay; assay type: functional, organism-based; settings: Human immunodeficiency virus 1, 3B, C8166, 96 h
How it was run: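 Protection of C8166 cells from HIV-1-induced cytopathogenicity, expressed as the 50% effective concentration. Values are means of two separate experiments.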

[5] = Therapeutic index, ratio of CC50 for human C8166 cells to EC50 for HIV1 3B; assay type: cell-based; settings: read-out: Ratio CC50/EC50
How it was run: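 Computed as CC50/EC50 from the C8166 MTT cytostatic and HIV-1 cytoprotection assays, each a mean of two separate experiments.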

T1 sequence (Q7ZJM1 whole entry): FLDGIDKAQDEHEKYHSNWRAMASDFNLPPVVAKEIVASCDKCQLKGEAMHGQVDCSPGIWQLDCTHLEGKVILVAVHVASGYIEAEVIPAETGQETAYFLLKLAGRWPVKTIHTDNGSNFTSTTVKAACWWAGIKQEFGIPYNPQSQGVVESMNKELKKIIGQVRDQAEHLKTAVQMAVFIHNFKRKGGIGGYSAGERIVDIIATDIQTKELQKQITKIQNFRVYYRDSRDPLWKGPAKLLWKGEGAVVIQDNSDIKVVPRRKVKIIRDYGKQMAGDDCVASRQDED

Row | Structure (SMILES) | IC50 [1] | CC50 [2] | IC50 [3] | EC50 [4] | selectivity ratio [5]
1 | O=C(O)c1cc(-c2cccc(OCc3ccccc3)c2)on1 | > 100 µM | 206 µM | 68 µM | 91 µM | 2.27
2 | O=C(O)c1cc(-c2cccc(OCc3ccccc3)c2)no1 | > 100 µM | 282 µM | 81 µM | 7.2 µM | 39.2
3 | O=C(NO)c1cc(-c2cccc(OCc3ccccc3)c2)on1 | > 100 µM | 136 µM | 27 µM | 62.8 µM | 2.17
4 | O=C(O)c1cc(-c2ccc([N+](=O)[O-])cc2)on1 | > 100 µM | > 854 µM | 97 µM | 199 µM | > 4.3
5 | O=C(O)c1csnc1-c1cccc(OCc2ccccc2)c1 | > 100 µM | > 642 µM | > 100 µM | 58 µM | > 11
6 | O=C(O)c1cc(-c2cccc(OCc3ccccc3)c2)ns1 | > 100 µM | 246 µM | > 100 µM | 51.7 µM | 4.76
7 | COC(=O)c1cc(-c2ccc([N+](=O)[O-])cc2)[nH]n1 | > 100 µM | > 809 µM | > 100 µM | 253 µM | > 3.2
8 | O=C(O)c1cc(-c2ccc([N+](=O)[O-])cc2)[nH]n1 | > 100 µM | > 857 µM | > 100 µM | 3.6 µM | > 238
9 | O=C(O)c1cc(-c2cccc(OCc3ccccc3)c2)[nH]n1 | > 100 µM | 640 µM | 100 µM | 277 µM | 2.31

Reference: ChEMBL document CHEMBL1156559, “Efficient synthesis and utilization of phenyl-substituted heteroaromatic carboxylic acids as aryl diketo acid isosteres in the design of novel HIV-1 integrase inhibitors” (Bioorg Med Chem Lett, 2008)
